Assay results: the RNAGym collection of RNA variant scans (doi:10.1126/science.aae0568)
Fewer inactive variants are shown than the library holds.

B1: tRNA (parent)
chain: GUUCCGUUGGCGUAAUGGUAACGCGUCUCCCUCCUAAGGAGAAGACUGCGGGUUCGAGUCCCGUACGGAACG

Variants of: B1
Experiment: yeast fitness relative to wild type (ratio to wild type); higher = fitter; tRNA-Arg(CCU), competitive growth, 37 C, YPD
Outline: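 Variants of the tRNA-Arg(CCU) gene were chemically synthesised with a 3% per-site mutation rate across 69 sites and placed at the native genomic locus in Saccharomyces cerevisiae. Six parallel replicates of the pooled strains were competed in YPD at 37°C for 24 hours, and gene amplicons from the start and end populations were read by 100-nucleotide paired-end sequencing. Darwinian fitness relative to wild type was derived from changes in genotype frequencies. Genotypes required ≥ 100 starting reads, and estimates < 0.5 were set to 0.5.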

| Variant | yeast fitness |
| --- | --- |
| GUUACAUUGGCGUAAUGGUAACGCGUCUCCCUCCUAAGGAGAAGACUGCGGGUUCGAGUCCCGAACGGAACG [C4A G6A U64A] | ≤ 0.5 |
| GUUACCUUGGCGUAAUGGUAACGCGUCUCCCUCCUAAGGAGAAGACUGCGGGUUCGAGUCCCGUACGGAACG [C4A G6C] | 0.703 |
| GUUACCUAGGCGUAAUGGUCUCGCGUCUCCAUUCUAAGGAGAAGAUUGCGGGUUCGGGUCCCGUACGGAACG [C4A G6C U8A A20C A21U C31A C33U C46U A57G] | ≤ 0.5 |
| GUUACGUUAGCGUAAUGGUAACGCGUCUCCCUCCUAAGGAGAAGACUGCGGGUUCGAGUCCCGUACGGAACG [C4A G9A] | 0.907 |
| GUUACGUUAGCGUAAUGGUAAAGCGUGUCCCUCCUAAGGAGAAGACUGCGGGUUCAAGUCCCGUACGGAACG [C4A G9A C22A C27G G56A] | ≤ 0.5 |
| GUUACGUUAGCGUAAUGGUAAAGCGUGUCCCUCCUAAGGAGAAGACUGCGGGAUCGAGUCCCGUGCGGAACG [C4A G9A C22A C27G U53A A65G] | ≤ 0.5 |
| GUUACGUUAGCGUAAUGGUAACGUGUCUCUCUCCUGAGGAGAAGACUGCGGGUUCGGAUCCCAUACGGAACG [C4A G9A C24U C30U A36G A57G G58A G63A] | ≤ 0.5 |
| GUUACGUUAGCGUAAUGGUAACGUGUCUCUCUCCUGAGGAGAAGACUGCGGGUUCGGAUCCCAUAUGGAACG [C4A G9A C24U C30U A36G A57G G58A G63A C66U] | ≤ 0.5 |
| GUUACGUUAGCGUAAUGGUAACGCGUCUCCCUCCUAAGGAGAAGACUGAGGGCUCGAGUCCCGUACGGAACG [C4A G9A C49A U53C] | ≤ 0.5 |
| GUUACGUUAGCGUAAUGCUAAAGCGUCUCCCUCCUAAGGAGAAGACUGCCGGUUCGAGUCCCGUCCGGAACG [C4A G9A G18C C22A G50C A65C] | ≤ 0.5 |
| GUUACGUUAGCGUAAUGGUAACGCGUCUCCCUCCUAAGGAGAACACUGCGAGUUCGACACCCGUACGGAACG [C4A G9A G44C G51A G58C U59A] | ≤ 0.5 |
| GUUACGUUAGCGUAAAGGUAACGCGUCUCCCUCCUAAGGGGAAGAUUGCGGGUUCGAGUCCCGUACGGAACG [C4A G9A U16A A40G C46U] | ≤ 0.5 |
| GUUACGUUAGCGUAAAGGUAACGCGUCUCCCUCCUAAGGGGAAGAUUGCGGGUUCGAGUCCGGUACGGUACG [C4A G9A U16A A40G C46U C62G A69U] | ≤ 0.5 |
| GUUACGUUCGGGUAAUGGUAACGCGUCUCCCUCCUAAGGAGAAGACUGCGGGUUCGAGUCCCGUACGGAACG [C4A G9C C11G] | ≤ 0.5 |
| GUUACGUUCGGGUAAUGGUAACGCGUCUCCCUCCUAAGGAGAAGCCUGCGGGUUCGGGUCCCGUACGGAACG [C4A G9C C11G A45C A57G] | 0.526 |
| GUUACGUUCGGGUAAUGGUAACGCGUCUCCCUGCUACGGAGAAGCCUGCGGGUUCGAGUCCCGUACGGAACG [C4A G9C C11G C33G A37C A45C] | ≤ 0.5 |
| GUUACGUUCGCGUAAUGGUAACGCGUCUCCAUCCUAAGGAAAAGACUGCGGGUUCGAGUCCCGUACGGAACG [C4A G9C C31A G41A] | 0.773 |
| GUUACGUUGACGUAAUGGUAACACGUCUCCCUCCUAAGGAGAAGACUGCGGGUUGGAGUACCGUACGGAACG [C4A G10A G23A C55G C60A] | ≤ 0.5 |
| GUUACGUUGACGUAAUGGUAACACGUCCCCCUCCUAAGGAGAAGACUGCGGGUUGGAGUACCGUACGGAACG [C4A G10A G23A U28C C55G C60A] | ≤ 0.5 |

| Variant | yeast fitness |
| --- | --- |
| GUUACGUUGACGUAAUGGUAACGCGUCACCCUCCUAAGGAGAAGACUGCGGGUUGGAGUCCCGUACGGAACG [C4A G10A U28A C55G] | ≤ 0.5 |
| GUUACGUUGCUGUAAUGGUAACGCGUUUCCCUCCUAAGGAGAAGUCUGCGGGUUCGAGUGCCGUACGGAACG [C4A G10C C11U C27U A45U C60G] | ≤ 0.5 |
| GUUACGUUGCCGUAAUGGUAACGCGUCUCCCUCCUAAGGAGAAGACUGCGGGUUCGAAUCCCGUACGGAACG [C4A G10C G58A] | 0.713 |
| GUUACGUUGCCGUAAUGGUAACGCGUCUCCCUCCUAAGGAGAAGACUGCGGGUUCGAGUCCCCUACGGUACG [C4A G10C G63C A69U] | ≤ 0.5 |
| GUUACGUUGGCAUAAUGGUAACGCGUCUCCCUCCUAAGGAGGAGACUGCGGGUUCGAGUCCCGUACGGAACG [C4A G12A A42G] | ≤ 0.5 |
| GUUACGUUGGCAUAAUGGUAACGCGUCUCCCUCGUAAGGAGAAGACUGCGGGUUCGAGUCCCGUAUGGAACG [C4A G12A C34G C66U] | ≤ 0.5 |
| GUUACGUUGGCAUAAAGGUAACGCGUCUCCCUCCUAAGGAGAAGACUGCGAGUACGAGUCCCGUACGGAACG [C4A G12A U16A G51A U54A] | 0.542 |
| GUUACGUUGGCCUAAUGGUAACGCGUCUCCCUCCUAGAGAGAAGACUGCGGGUUCGAGUCCCGUACGGAACG [C4A G12C A37G G38A] | ≤ 0.5 |
| GUUACGUUGGCCGAAUGGUAACGCGUCUCUCUCCUAAGGAGAAGACUGCGGGUUCGACUCCCGUACGGAACG [C4A G12C U13G C30U G58C] | ≤ 0.5 |
| GUUACGUUGGCCUAAUGGCAAUGGGUCUCCCUCCUAAGGAGAUGACUGCGGGUUCGAGUCACGUACGGAACG [C4A G12C U19C C22U C24G A43U C61A] | ≤ 0.5 |
| GUUACGUUGGCCUAAUGGCAACGGGUCUCCCUCCUAAGGAGAUGACUGCGGGUCCGAGUCACGUACGGAACG [C4A G12C U19C C24G A43U U54C C61A] | ≤ 0.5 |
| GUUACGUUGGCGUAAUAGUAGCGGGUCUCCCUCCUAAGGAGAAGACUGCGGGUUCGAGUCCCGUACAGAGCG [C4A G17A A21G C24G G67A A70G] | ≤ 0.5 |
| GUUACGUUGGCGUAAUAGUAACGCGUCUCCCUCCUAAGGAGUAGACUGCGGGUUGGAGUCCCGUACGGAACG [C4A G17A A42U C55G] | ≤ 0.5 |
| GUUACGUUGGCGUAAUAGUAAAGCGUCUCCAUACUAAGGAGAAGACUGAGGGUUCGAGUCCCGUACGGAACG [C4A G17A C22A C31A C33A C49A] | 0.525 |
| GUUACGUUGGCGUAAUAGUAACGCGUUUCCCUUCUAAGGAGAAGACUGCGGGUUCGAGUCCCGUACGGAACG [C4A G17A C27U C33U] | ≤ 0.5 |
| GUUACGUUGGCGUAAUAGUAACGCGUCUCACUCCUAAGGAGAAGACUGCGGGUUCGAGUCCCGUACGGAACG [C4A G17A C30A] | ≤ 0.5 |
| GUUACGUUGGCGUAAUAGUAACGCGUCUCCCUCCUAAGGAGAAGACUGCGGGUUCGAGUGCCGUACGGAGCG [C4A G17A C60G A70G] | ≤ 0.5 |
| GUUACGUUGGCGUAAUAGUAACGCGUCUCCCUCCUAAGGAGAAGACUGCGGGUUCGAGUCACGUACGGAACG [C4A G17A C61A] | 0.534 |
| GUUACGUUGGCGUAAUAGUAACGCGUCUCCCUCCUAAGGAGAAGACUGCGGGUUCGAGUCCUGUACGGAACG [C4A G17A C62U] | 0.556 |
